Test results reported in ChEMBL document CHEMBL1122967 (J Med Chem, 1985).
Blank lines part the entries; values can stand above or below the compound they belong to.

Experiments:
Format in all cases: ADME, organism-based
Details in all cases: in vivo
Rattus norvegicus [1] = assay: Distribution of [125I]AC in rest of the brain after intravenous administration in rat after 2hours, expressed as percent dose/gram
Procedure, shortened: (§1)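 Rats received the radioiodinated ligand intravenously and were killed with ether at 1 h or 2 h (six per time point). Organs and brain regions (striatum, cerebellum, thalamus, rest of brain) were sampled and counted. Uptake was calculated as percent injected dose per gram tissue, reported ± SD. The striatum/cerebellum ratio was taken from the regional uptake values.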

Rattus norvegicus [2] = species on record: Rattus norvegicus; assay: Ratio of striatum/cerebellum distribution in rat after 1 hr; procedure, shortened: as §1
Rattus norvegicus [3] = assay: Distribution of [125I]AC in rest of the brain after intravenous administration in rat after 1hour, expressed as percent dose/gram; procedure, shortened: as §1
Rattus norvegicus [4] = species on record: Rattus norvegicus; assay: Ratio of striatum/cerebellum distribution in rat after 2 hr; procedure, shortened: as §1
Rattus norvegicus [5] = assay: Distribution of [125I]AC in striatum after intravenous administration in rat after 1hour, expressed as percent dose/gram; procedure, shortened: as §1
Rattus norvegicus [6] = assay: Distribution of [125I]AC in striatum after intravenous administration in rat after 2hours, expressed as percent dose/gram; procedure, shortened: as §1
Rattus norvegicus [7] = assay: Distribution of [125I]-AC in thalamus after intravenous administration in rat after 1hour, expressed as percent dose/gram; procedure, shortened: as §1
Rattus norvegicus [8] = assay: Distribution of [125I]-AC in cerebellum after intravenous administration in rat after 2hours, expressed as percent dose/gram; procedure, shortened: as §1
Rattus norvegicus [9] = assay: Distribution of [125I]AC in cerebellum after intravenous administration in rat after 1hour, expressed as percent dose/gram; procedure, shortened: as §1
Rattus norvegicus [10] = assay: Distribution of [125I]-AC in heart after intravenous administration in rat after 2hours, expressed as percent dose/gram; procedure, shortened: as §1
Rattus norvegicus [11] = assay: Distribution of [125I]-AC in blood after intravenous administration in rat after 2hours, expressed as percent dose/gram; procedure, shortened: as §1
Rattus norvegicus [12] = assay: Distribution of [125I]AC in blood after intravenous administration in rat after 1hour, expressed as percent dose/gram; procedure, shortened: as §1
Rattus norvegicus [13] = assay: Distribution of [125I]AC in heart after intravenous administration in rat after 1hour, expressed as percent dose/gram; procedure, shortened: as §1
Rattus norvegicus [14] = assay: Distribution of [125I]AC in thalamus after intravenous administration in rat after 2hours, expressed as percent dose/gram; procedure, shortened: as §1
Rattus norvegicus [15] = assay: Distribution of [125I]iodoclebopride in striatum after intravenous administration in rat after 1hour, expressed as percent dose/gram; procedure, shortened: as §1
Rattus norvegicus [16] = assay: Distribution of [125I]iodoclebopride in cerebellum after intravenous administration in rat after 2hours, expressed as percent dose/gram; procedure, shortened: as §1
Rattus norvegicus [17] = assay: Distribution of [125I]iodoclebopride in heart after intravenous administration in rat after 1hour, expressed as percent dose/gram; procedure, shortened: as §1
Rattus norvegicus [18] = assay: Distribution of [125I]iodoclebopride in heart after intravenous administration in rat after 2hours, expressed as percent dose/gram; procedure, shortened: as §1
Rattus norvegicus [19] = assay: Distribution of [125I]Iodoclebopride in rest of the brain after intravenous administration in rat after 1hour, expressed as percent dose/gram; procedure, shortened: as §1
Rattus norvegicus [20] = assay: Distribution of [125I]iodoclebopride in striatum after intravenous administration in rat after 2hours, expressed as percent dose/gram; procedure, shortened: as §1
Rattus norvegicus [21] = assay: Distribution of [125I]iodoclebopride in blood after intravenous administration in rat after 2hours, expressed as percent dose/gram; procedure, shortened: as §1
Rattus norvegicus [22] = assay: Distribution of [125I]iodoclebopride in thalamus after intravenous administration in rat after 2hours, expressed as percent dose/gram; procedure, shortened: as §1
Rattus norvegicus [23] = assay: Distribution of [125I]Iodoclebopride in rest of the brain after intravenous administration in rat after 2hours, expressed as percent dose/gram; procedure, shortened: as §1
Rattus norvegicus [24] = assay: Distribution of [125I]iodoclebopride in blood after intravenous administration in rat after 1hour, expressed as percent dose/gram; procedure, shortened: as §1
Rattus norvegicus [25] = assay: Distribution of [125I]iodoclebopride in thalamus after intravenous administration in rat after 1hour, expressed as percent dose/gram; procedure, shortened: as §1
Rattus norvegicus [26] = assay: Distribution of [125I]iodoclebopride in cerebellum after intravenous administration in rat after 1hour, expressed as percent dose/gram; procedure, shortened: as §1

- Tissue distribution (Rattus norvegicus [1]): 0.16%
- Ratio (Rattus norvegicus [2]): 1.92
- Tissue distribution (Rattus norvegicus [3]): 0.18%
- Ratio (Rattus norvegicus [4]): 1.65
- Tissue distribution (Rattus norvegicus [5]): 0.5%
- Tissue distribution (Rattus norvegicus [6]): 0.38%
- Tissue distribution (Rattus norvegicus [7]): 0.27%
- Tissue distribution (Rattus norvegicus [8]): 0.23%
- Tissue distribution (Rattus norvegicus [9]): 0.26%
- Tissue distribution (Rattus norvegicus [10]): 0.3%
- Tissue distribution (Rattus norvegicus [11]): 0.29%
- Tissue distribution (Rattus norvegicus [12]): 0.33%
- Tissue distribution (Rattus norvegicus [13]): 0.35%
- Tissue distribution (Rattus norvegicus [14]): 0.22%
Structure (SMILES): COc1cc(N)c(I)cc1C(=O)NC1CCN(Cc2ccccc2)CC1

- Ratio (Rattus norvegicus [2]): 2.23
- Tissue distribution (Rattus norvegicus [15]): 2.52%
- Tissue distribution (Rattus norvegicus [16]): 1.06%
- Tissue distribution (Rattus norvegicus [17]): 1.61%
- Tissue distribution (Rattus norvegicus [18]): 1.34%
- Ratio (Rattus norvegicus [4]): 2.37
- Tissue distribution (Rattus norvegicus [19]): 0.78%
- Tissue distribution (Rattus norvegicus [20]): 2.52%
- Tissue distribution (Rattus norvegicus [21]): 0.34%
- Tissue distribution (Rattus norvegicus [22]): 1.12%
- Tissue distribution (Rattus norvegicus [23]): 0.73%
- Tissue distribution (Rattus norvegicus [24]): 0.32%
- Tissue distribution (Rattus norvegicus [25]): 1.25%
- Tissue distribution (Rattus norvegicus [26]): 1.13%
Structure (SMILES): COc1cc(N=[N+]=[N-])c(I)cc1C(=O)NC1CCN(Cc2ccccc2)CC1 [IODOAZIDOCLEBOPRIDE]
